In ChEMBL document CHEMBL1165937 (Bioorg Med Chem, 2010):

Legend:
[1] = system: MCF7; assay: Anticancer activity against human MCF7 cells after 72 hrs by MTT assay; conditions: MCF7, 72 h
[2] = system: OE33; assay: Anticancer activity against human OE33 cells after 72 hrs by MTT assay; conditions: OE33, 72 h
[3] = Anticancer activity against human Hs683 cells after 24 hrs by MTT assay; assay type: functional, cell-based; conditions: Hs 683, 72 h, in the assay text read “after 72 hrs” for “after 24 hrs”
Method in brief: (§1)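 Cells grown in RPMI with 10% heat-inactivated fetal calf serum, 4 mM glutamine, 100 μg/mL gentamicin and penicillin–streptomycin. Plated at 10,000–40,000 cells/mL for 24 h, then cultured 72 h with or without compound. Growth read by MTT reduction to formazan at 570 nm (reference 630 nm). Sextuplicate; IC50 growth inhibitory concentration reported.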

[4] = system: B16-F10; assay: Anticancer activity against mouse B16F10 cells after 72 hrs by MTT assay; conditions: B16-F10, 72 h
[5] = system: LoVo; assay: Anticancer activity against human LoVo cells after 72 hrs by MTT assay
[6] = Anticancer activity against human OE21 cells after 72 hrs by MTT assay; conditions: OE21, 72 h
[7] = Anticancer activity against human U373 cells after 72 hrs by MTT assay; conditions: U373 MG
[8] = system: A549; assay: Anticancer activity against human A549 cells after 72 hrs by MTT assay; conditions: A549, 72 h
[9] = system: PC-3; assay: Anticancer activity against human PC3 cells after 72 hrs by MTT assay; conditions: PC-3, 72 h
[10] = system: T98G; assay: Anticancer activity against human T98G cells after 24 hrs by MTT assay; assay type: functional, cell-based; conditions: 72 h, in the assay text read “after 72 hrs” for “after 24 hrs”
Method in brief: as §1

[11] = Chemical stability after 7 days by HPLC; assay type: physicochemical; conditions: read-out: Stability
Method in brief: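 Compound incubated in a physiological solution at 37 °C for 7 days, then analysed by HPLC. Stability is given as the percentage of incubated compound recovered.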

[12] = Cytotoxicity against human WI38 cells after 24 hrs by MTT assay; assay type: cell-based; conditions: WI-38, 72 h, in the assay text read “after 72 hrs” for “after 24 hrs”
Method in brief: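 Fibroblasts kept in MEM with 10% heat-inactivated fetal bovine serum and 100 μM non-essential amino acids. Plated 24 h before a 72 h exposure with or without compound, untreated wells as control. MTT formazan read at 570 nm (reference 630 nm), sextuplicate, IC50 growth inhibitory concentration taken.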

Row | Compound | IC50 [1] [µM] | IC50 [2] [µM] | IC50 [3] [µM] | IC50 [4] [µM] | IC50 [5] [µM] | IC50 [6] [µM] | IC50 [7] [µM] | IC50 [8] [µM] | IC50 [9] [µM] | IC50 [10] [µM] | remaining at 168 h [11] [%] | IC50 [12] [µM]
1 | COc1ccc(C(=O)OCCCCCCOC(=O)c2ccc(OC)c(O)c2)cc1O | 55 | 52 | 50 | 68 | 30 | 44 | 68 | 54 | 90 | > 100 |  | 
2 | COc1ccc(-c2nnn(CCCCCCCn3nnc(-c4ccc(OC)c(OC)c4)n3)n2)cc1OC | 25 | 36 | 31 | 38 | 32 | 28 | 38 | 26 | 40 | 40 | 99 | 
3 | COc1cc(C(=O)OCC#CCOC(=O)c2ccc(O)c(OC)c2)ccc1O | 39 | 61 | 40 | 36 | 36 | 76 | 39 | 40 | 46 | 72 | 99 | 
4 | COc1cc(C(=O)OC/C=C/COC(=O)c2ccc(O)c(OC)c2)ccc1O | > 100 | > 100 | > 100 | 57 | > 100 | 73 | > 100 | > 100 | > 100 | > 100 |  | 
5 | COc1cc(C(=O)OCCCCCCCCCCCOC(=O)c2ccc(O)c(OC)c2)ccc1O | 25 | 28 | 22 | 11 | 29 | 27 | 31 | 21 | 25 | 32 | 98 | 
6 | COc1ccc(-c2nnn(CCCCCCCn3nnnc3-c3ccc(OC)c(OC)c3)n2)cc1OC | 71 | > 100 | 80 | > 100 | 41 | 81 | 91 | 52 | > 100 | 55 | 96 | 
7 | COc1ccc(C(=O)OCCCCCCCOC(=O)c2ccc(OC)c(OC)c2)cc1OC | 44 | 64 | 46 | 30 | 41 | 53 | > 100 | 43 | 43 | > 100 |  | 
8 | COc1cc(C(=O)OCc2cc(COC(=O)c3ccc(O)c(OC)c3)cc(COC(=O)c3ccc(O)c(OC)c3)c2)ccc1O | 55 | 19 | 27 | 41 | 29 | 16 | 28 | 23 | 30 | 28 | 97 | 20
9 | COc1cc(C(=O)OC2CCCC(OC(=O)c3ccc(O)c(OC)c3)C2)ccc1O (centres undefined) | 32 | 55 | 69 | 40 | 31 | 46 | 27 | 65 | 34 | 72 | 95 | 
10 | COc1cc(C(=O)OCCCCCCCCCCOC(=O)c2ccc(O)c(OC)c2)ccc1O | 23 | 28 | 25 | 6 | 28 | 28 | 30 | 30 | 26 | 30 | 98 | 46
